We go through 43 compounds from ChEMBL document CHEMBL4257537, “Design, synthesis, and biological evaluation of m-amidophenol derivatives as a new class of antitubercular agents” (Medchemcomm, 2018).

Values after ≈ are worked out from the molar mass of the structure shown. Where only a bound is given, the exact number is not on record here.

In data set [1] the test system is Mycobacterium tuberculosis. Nature of the data set: Antitubercular activity against Mycobacterium tuberculosis H37Ra after 5 days by luminescence assay. The settings on record: 120 h. In kind it is functional. The procedure, abridged:
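Compounds were 10-point two-fold dilutions in 7H9-Tw-OADC, top 100 µg/mL, final DMSO 2%. Controls were INH 1 µg/mL (zero growth) and DMSO (maximum growth). RLU was read daily in triplicate over days 0–5. Percent growth was fitted to a Gompertz model, and MIC was taken where the inflection point meets the lower asymptote.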

Data set [2] concerns Mycobacterium tuberculosis. Nature of the data set: Antimycobacterial activity against Mycobacterium tuberculosis H37Rv after 7 days by microplate alamar blue assay. It is filed as functional. The note with it: 168 h. The procedure, abridged:
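Each well held a 1/100 culture dilution plus 10-point two-fold DMSO dilutions (top 100 µg/mL, final DMSO 2%). INH and RIF were the positive controls. After 7 days at 37 °C, Tween 80 and alamarBlue were added for 16–24 h. MIC was the lowest concentration preventing the blue-to-pink change.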

The subject of another data set is Staphylococcus aureus. Put plainly: Toxicity in Staphylococcus aureus after 18 to 24 hrs by two-fold serial dilution method. In kind it is organism-based.
In a further data set the test system is Escherichia coli. Put plainly: Toxicity in Escherichia coli after 18 to 24 hrs by two-fold serial dilution method. In kind it is organism-based.
A further data set has as its system Enterococcus faecalis. Nature of the data set: Toxicity in Enterococcus faecalis after 18 to 24 hrs by two-fold serial dilution method. It is filed as organism-based.
The subject of the next data set is HepG2. Put plainly: Cytotoxicity against human HepG2 cells after 72 hrs by MTT assay. It is filed as cell-based. The note with it: HepG2, 72 h.
Another data set deals with RAW264.7. Nature of the data set: Cytotoxicity against mouse RAW264.7 cells after 72 hrs by MTT assay. In kind it is cell-based. The settings on record: RAW264.7, 72 h.
Data set [3] in a line: Selectivity index, ratio of IC50 for human HepG2 cells to MIC for Mycobacterium tuberculosis H37Ra. It is filed as toxicity. The settings on record: read-out: Selectivity Index.
A short description of data set [4]: Selectivity index, ratio of IC50 for mouse RAW264.7 cells to MIC for Mycobacterium tuberculosis H37Ra. It is filed as toxicity. The settings on record: read-out: Selectivity Index.

The term IC50 denotes the concentration that gives 50% inhibition. Higher therefore signals weaker potency in that assay.

In the case of `O=C(Nc1cccc(O)c1)c1ccccc1`, in [1], the MIC is over 50 µg/mL.

`CC(C)CCc1cc(O)cc(NC(=O)C2CCCCC2)c1` returned an MIC in data set [1] of over 50 µg/mL. Still for that read-out and setting: next, `O=C(Nc1cc(O)cc(Cc2ccccc2)c1)C(F)(F)F`: over 50 µg/mL; `O=C(Nc1cc(O)cc(Cc2ccccc2)c1)c1ccco1`: 10 µg/mL (≈ 34.1 µM).

The compound `CC(C)(C)C(=O)Nc1cc(O)cc(Cc2ccccc2)c1` returned an MIC in data set [1] of 2.5 µg/mL (≈ 8.82 µM). Turning to `O=C(O)c1cc(Cc2ccccc2)cc(NC(=O)c2ccccc2)c1`, the MIC in [1] is over 50 µg/mL. Consider `O=C(Nc1cc(O)cc(Cc2ccccc2)c1)c1ccc(C2CCCCC2)cc1`, for which, in data set [1], the MIC was over 50 µg/mL.

Regarding `O=C(Nc1cc(O)cc(Cc2ccccc2)c1)c1ccc(OC(F)(F)F)cc1`, the MIC in [1] stood at 10 µg/mL (≈ 25.8 µM).

`O=C(Nc1cc(O)cc(Cc2ccccc2)c1)c1cccnc1Cl`: the MIC in data set [1] was 5 µg/mL (≈ 14.8 µM). For `Cc1ccc(C(=O)Nc2cc(O)cc(Cc3ccccc3)c2)cc1`, in data set [1], the MIC is 1.25 µg/mL (≈ 3.94 µM). Same read-out and setting: next, `O=C(Nc1cc(O)cc(Cc2ccccc2)c1)c1ccc(Cl)cc1Cl`: 5 µg/mL (≈ 13.4 µM); `O=C(Nc1cc(O)cc(Cc2ccccc2)c1)c1ccccc1Cl`: 2.5 µg/mL (≈ 7.4 µM). In turn, `O=C(Nc1cc(O)cc(Cc2ccccc2)c1)c1cccs1` gave an MIC in data set [1] of 2.5 µg/mL (≈ 8.08 µM). The same measure, in the same setting: next, `CCC1CCC(C(=O)Nc2cc(O)cc(Cc3ccccc3)c2)CC1` (stereo unspecified): 2.5 µg/mL (≈ 7.41 µM).

Regarding `O=C(Nc1cc(O)cc(Cc2ccccc2)c1)C1CCCCC1`, the MIC in data set [1] is 0.625 µg/mL (≈ 2.02 µM); in data set [2] it was 0.39 µg/mL (≈ 1.26 µM); against Staphylococcus aureus, over 50 µg/mL; in the data set with Escherichia coli, over 50 µg/mL; against Enterococcus faecalis, over 50 µg/mL. The figures for the IC50 in the data set on HepG2 and with RAW264.7 were over 161 µM and over 323 µM, respectively. Also, the selectivity ratio in data set [3] was over 80; in data set [4], over 160.

In [1], `Nc1cc(Cc2ccccc2)cc(NC(=O)c2ccccc2)c1` had an MIC of 10 µg/mL (≈ 33.1 µM). `CC(=O)Nc1cc(O)cc(Cc2ccccc2)c1` gave an MIC in data set [1] of over 100 µg/mL.

Compound `Cc1nnsc1C(=O)Nc1cc(O)cc(Cc2ccccc2)c1` registered an MIC in data set [1] of 10 µg/mL (≈ 30.7 µM). Compound `O=C(Nc1cc(O)cc(Cc2ccccc2)c1)C1CCCC1` showed an MIC in [1] of 2.5 µg/mL (≈ 8.46 µM). Turning to `COc1cc(Cc2ccccc2)cc(NC(=O)c2ccccc2)c1`, the MIC in data set [1] was over 50 µg/mL. For the compound `CC(C)(C)c1ccc(C(=O)Nc2cc(O)cc(Cc3ccccc3)c2)cc1`, in data set [1], the MIC amounted to 2.5 µg/mL (≈ 6.95 µM). The same measure, in the same setting: for `O=C(Nc1cc(O)cc(Cc2ccccc2)c1)C1CCOCC1` the value was 6.25 µg/mL (≈ 20.1 µM); for `O=C(Nc1cc(O)cc(Cc2ccccc2)c1)c1cc(C(F)(F)F)cc(C(F)(F)F)c1`, over 25 µg/mL; for `O=C(Nc1cc(O)cc(Cc2ccccc2)c1)C1CC1`, 5 µg/mL (≈ 18.7 µM). In [1], `CCCCCc1cc(O)cc(NC(=O)C2CCCCC2)c1` returned an MIC of over 50 µg/mL.

For the compound `O=C(Nc1cc(O)cc(Cc2ccccc2)c1)N1CCOCC1`, the MIC in data set [1] was 12.5 µg/mL (≈ 40 µM). Same read-out and setting: for `Cc1ccc(C)c(Cc2cc(O)cc(NC(=O)C3CCCCC3)c2)c1` the value was over 50 µg/mL. Still for that read-out and setting: for `Oc1cccc(Cc2ccccc2)c1` the value was over 50 µg/mL. On the same count and under the same terms, for `O=C(Nc1cc(O)cc(Cc2ccccc2)c1)c1ccc(C(F)(F)F)cc1` the value was 5 µg/mL (≈ 13.5 µM). For `CC(C)(C)C1CCC(C(=O)Nc2cc(O)cc(Cc3ccccc3)c2)CC1` (stereo unspecified), the MIC in [1] is over 50 µg/mL. `O=C(Nc1cc(O)cc(Cc2ccccc2)c1)C12CC3CC(CC(C3)C1)C2` showed an MIC in data set [1] of over 50 µg/mL. With `O=C(Nc1cc(O)cc(Cc2ccccc2)c1)c1ccccc1`, the MIC in data set [1] was 5 µg/mL (≈ 16.5 µM); in [2], 0.39 µg/mL (≈ 1.29 µM); against Staphylococcus aureus, over 50 µg/mL; in the data set with Escherichia coli, over 50 µg/mL; against Enterococcus faecalis it was over 50 µg/mL. Further, the IC50 in the data set on HepG2 and in the data set on RAW264.7 was over 330 µM each time. Also, the selectivity ratio in data set [3] and in [4] was over 20 in each case. The compound `O=C(Nc1cc(O)cc(C(O)c2ccccc2)c1)c1ccccc1` (stereo unspecified) displayed an MIC in data set [1] of over 50 µg/mL. In the case of `O=C(Nc1cc(O)cc(Cc2ccccc2)c1)c1ccc(F)c(Cl)c1`, the MIC in data set [1] amounted to 5 µg/mL (≈ 14.1 µM). Regarding `CCCc1cc(O)cc(NC(=O)C2CCCCC2)c1`, the MIC in data set [1] was over 50 µg/mL. `O=C(Nc1cc(O)cc(Cc2ccccc2)c1)c1ccc([N+](=O)[O-])cc1` registered an MIC in [1] of over 50 µg/mL. In [1], `O=C(Nc1cc(O)cc(Cc2ccccc2)c1)c1cccc(Cl)c1` came in with an MIC of 2.5 µg/mL (≈ 7.4 µM). On the same count and under the same terms, next, `O=C(Nc1cc(O)cc(Cc2ccccc2)c1)c1ccc(Cl)cc1`: 2.5 µg/mL (≈ 7.4 µM); `CC(C)C(=O)Nc1cc(O)cc(Cc2ccccc2)c1`: 5 µg/mL (≈ 18.6 µM).

The compound `CC1(C)S[C@@H]2[C@H](NC(=O)[C@H](N)c3ccc(O)cc3)C(=O)N2[C@H]1C(=O)O` [AMOXICILLIN] registered an MIC with Staphylococcus aureus of 0.78 µg/mL (≈ 2.13 µM). `NNC(=O)c1ccncc1` [ISONIAZID]: the MIC is 0.1 µg/mL (≈ 0.729 µM) in data set [1] and 0.41 µg/mL (≈ 2.99 µM) in data set [2].

For the compound `CC1COc2c(N3CCN(C)CC3)c(F)cc3c(=O)c(C(=O)O)cn1c23` (stereo unspecified) [OFLOXACIN], the values for the MIC in the data set with Staphylococcus aureus and against Escherichia coli were 0.31 µg/mL (≈ 0.858 µM) and 1.25 µg/mL (≈ 3.46 µM), respectively. Regarding `CO[C@H]1/C=C/O[C@@]2(C)Oc3c(C)c(O)c4c(O)c(c(/C=N/N5CCN(C)CC5)c(O)c4c3C2=O)NC(=O)/C(C)=C\C=C\[C@H](C)[C@H](O)[C@@H](C)[C@@H](O)[C@@H](C)[C@H](OC(C)=O)[C@@H]1C` [RIFAMPIN], the MIC in data set [2] was found to be 0.003 µg/mL (≈ 0.00365 µM).
